Assay results from publication PMC4065498 (Chemical research in toxicology, 2010).

Legend:
THP1 foam cells = test: Endogenous 2AG produced by cholesterol-loaded THP1 macrophages; type: cell-based, human; conditions: 24 h
intact THP1 monocytes = type: cell-based, human; conditions: PO 1 μM, 30 min; substrate 25 μM, 60 min
[1] = test system: lipid glyceryl ester hydrolase activities of THP1 monocyte lysates; conditions: for inhibition of PGE2-G hydrolysis activity in THP1 cell lysate / inhibition of hydrolysis of exogenous 2AG in THP1 lysate: oxon 1 μM; for inhibition of hydrolysis of exogenous 2AG in THP1 lysate: 2AG 10 μM; for inhibition of 2AG hydrolysis activity in THP1 lysate: oxon 10 μM; for knock down of 2AG hydrolysis activity in THP1 monocyte lysate: oxon 500 μM
THP1 macrophages [2] = test: In situ formation of PG-Gs by LPS-primed THP1 macrophages given exogenous 2AG; type: cell-based, human; conditions: 1 μM PO 30 min prior to 10 μM 2AG; LPS-pretreated THP1 macrophages
THP1 macrophages [3] = test: PG-G and 2AG levels in LPS-primed THP1 macrophages stimulated with ionomycin; type: cell-based, human; conditions: oxon 1 μM, ionomycin 5 μM
recombinant human MAGL = molecular target: T1, recombinant human MAGL (Homo sapiens, UniProt Q99685); type: biochemical; conditions: 2AG substrate
T1 sequence (Q99685 1-303): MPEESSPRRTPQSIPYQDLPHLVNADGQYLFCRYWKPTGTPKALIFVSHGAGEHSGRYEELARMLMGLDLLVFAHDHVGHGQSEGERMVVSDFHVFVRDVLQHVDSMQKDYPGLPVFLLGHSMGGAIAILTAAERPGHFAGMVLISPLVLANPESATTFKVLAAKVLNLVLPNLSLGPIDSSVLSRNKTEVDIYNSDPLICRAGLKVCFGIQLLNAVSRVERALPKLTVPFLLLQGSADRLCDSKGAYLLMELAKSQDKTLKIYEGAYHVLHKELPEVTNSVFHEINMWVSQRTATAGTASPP

recombinant human CES1 = molecular target: T2, recombinant human CES1 (Homo sapiens, UniProt P23141); type: biochemical; conditions: 2AG substrate
T2 sequence (P23141 18-567): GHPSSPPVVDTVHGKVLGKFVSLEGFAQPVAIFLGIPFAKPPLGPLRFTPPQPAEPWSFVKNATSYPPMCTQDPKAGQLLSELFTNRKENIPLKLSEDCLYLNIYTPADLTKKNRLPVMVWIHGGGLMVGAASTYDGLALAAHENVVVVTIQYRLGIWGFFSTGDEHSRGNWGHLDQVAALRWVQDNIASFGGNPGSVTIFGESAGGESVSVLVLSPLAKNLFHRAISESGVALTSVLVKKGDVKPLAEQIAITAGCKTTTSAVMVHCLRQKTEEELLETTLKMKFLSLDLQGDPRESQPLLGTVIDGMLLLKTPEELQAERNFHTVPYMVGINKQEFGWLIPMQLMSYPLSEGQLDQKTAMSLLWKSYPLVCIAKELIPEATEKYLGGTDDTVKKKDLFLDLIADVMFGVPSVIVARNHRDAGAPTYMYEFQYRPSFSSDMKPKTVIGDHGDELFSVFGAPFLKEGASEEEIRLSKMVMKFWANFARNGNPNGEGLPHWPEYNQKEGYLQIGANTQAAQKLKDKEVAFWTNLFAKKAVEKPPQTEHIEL

[4] = test system: 31-32kDa enzyme in THP1 lysates; test: Activity-based protein profiling with FP-biotin in THP1 lysate: 31-32kDa enzyme; type: biochemical, human
Procedure, shortened: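 THP1 monocyte lysate (1 mg/ml protein in 50 mM Tris-HCl, pH 7.4) was labelled with 2 μM FP-biotin for 1 h at room temperature. Irreversible inhibitors were preincubated for 30 min (37°C) before the probe. For the reversible inhibitor, lysate received inhibitor, then 0.2 μM FP-biotin for 7.5 min, short of full labelling. Reactions were stopped in reducing SDS loading buffer (95°C, 5 min), run on SDS-PAGE and blotted with avidin-HRP.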

| Molecule | amount of 2AG in culture medium relative to control group (THP1 foam cells; oxon 1 μM) [fold] | amount of 2AG in culture medium relative to control group (THP1 foam cells; oxon 10 μM) [fold] | inhibition of hydrolysis of exogenous 2AG, PGE2-G, or PGF2α-G by intact THP1 monocytes (intact THP1 monocytes) | inhibition of PGE2-G hydrolysis activity in THP1 cell lysate [1] | inhibition of hydrolysis of exogenous 2AG in THP1 lysate [1] [%] | inhibition of 2AG hydrolysis activity in THP1 lysate [1] | knock down of 2AG hydrolysis activity in THP1 monocyte lysate [1] [%] | increase in PGE2-G levels (THP1 macrophages [2]) [fold] | increase in PGF2α-G levels (THP1 macrophages [2]) [fold] | PGF2α-G, PGE2-G, and 2AG levels compared to vehicle-treated cells following ionomycin stimulation (THP1 macrophages [3]) | inhibition of recombinant MAGL (in words) (recombinant human MAGL) | inhibition of recombinant CES1 (in words) (recombinant human CES1) | concentration needed to reduce activity of the 31-32kDa enzyme toward FP-biotin [4] [µM] |
| --- | --- | --- | --- | --- | --- | --- | --- | --- | --- | --- | --- | --- | --- |
| CCOP(=O)(OCC)Oc1ccc([N+](=O)[O-])cc1 [PO, paraoxon] | 3.1 | 3.5 | ~ 50% | near complete inhibition | 35 | did not further enhance inhibition | 55 | 2 | 4 | did not significantly elevate |  |  |  |
| chlorpyrifos oxon [CPO] | 2.5 | 8.1 |  | near complete inhibition | 49 | 72% | 94 |  |  | significantly elevated | potently inhibit | potently inhibit | > 10 |
